# Square brackets hold non-standard residues; d marks the D form. Peptide text beside a SMILES is read from it. aThr = C[C@H](O)[C@H](N)C(=O)O
# What was measured:
# [1] = target: Ribonucleoside-diphosphate reductase RR1 (Homo sapiens) (UniProt P23921+Q7LG56+P31350); assay: Relative inhibitory potency against mammalian ribonucleotide reductase; type: protein-complex assay
# [2] = target: T1, Ribonucleoside-diphosphate reductase RR1 (Homo sapiens, UniProt P23921+P31350+Q7LG56); assay: Inhibition of mammalian ribonucleotide reductase; type: protein-complex assay
# T1 sequence (P23921 whole entry): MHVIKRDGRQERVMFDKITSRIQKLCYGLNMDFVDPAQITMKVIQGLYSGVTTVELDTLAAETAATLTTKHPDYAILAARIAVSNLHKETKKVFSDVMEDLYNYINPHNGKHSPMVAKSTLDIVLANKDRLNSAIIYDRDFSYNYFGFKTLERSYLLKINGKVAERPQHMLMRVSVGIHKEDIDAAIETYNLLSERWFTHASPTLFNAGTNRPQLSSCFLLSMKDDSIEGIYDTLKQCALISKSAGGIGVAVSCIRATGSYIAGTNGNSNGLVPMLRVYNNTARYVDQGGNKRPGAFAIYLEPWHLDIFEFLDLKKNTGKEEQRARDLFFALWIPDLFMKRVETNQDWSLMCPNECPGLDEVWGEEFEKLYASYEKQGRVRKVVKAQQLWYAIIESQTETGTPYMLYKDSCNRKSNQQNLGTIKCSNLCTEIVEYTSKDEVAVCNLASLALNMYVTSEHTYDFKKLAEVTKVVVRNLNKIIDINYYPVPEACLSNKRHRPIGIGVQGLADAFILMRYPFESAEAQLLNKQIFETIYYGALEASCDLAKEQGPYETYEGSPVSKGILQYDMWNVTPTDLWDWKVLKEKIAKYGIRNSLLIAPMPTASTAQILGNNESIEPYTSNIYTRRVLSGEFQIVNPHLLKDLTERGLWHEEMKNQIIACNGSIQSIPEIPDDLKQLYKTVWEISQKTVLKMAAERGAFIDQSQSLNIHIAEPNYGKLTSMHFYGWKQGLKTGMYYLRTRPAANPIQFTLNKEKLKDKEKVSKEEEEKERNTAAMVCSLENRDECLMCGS
# T1 sequence (Q7LG56 whole entry): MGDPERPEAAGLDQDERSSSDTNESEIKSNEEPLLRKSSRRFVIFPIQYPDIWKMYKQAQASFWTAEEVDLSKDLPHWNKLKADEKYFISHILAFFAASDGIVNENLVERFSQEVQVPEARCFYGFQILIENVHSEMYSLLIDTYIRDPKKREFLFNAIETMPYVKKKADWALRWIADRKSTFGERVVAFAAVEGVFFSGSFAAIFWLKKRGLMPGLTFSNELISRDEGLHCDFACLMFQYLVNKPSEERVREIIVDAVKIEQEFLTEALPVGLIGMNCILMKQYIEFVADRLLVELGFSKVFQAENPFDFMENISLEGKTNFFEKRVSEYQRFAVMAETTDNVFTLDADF
# T1 sequence (P31350 whole entry): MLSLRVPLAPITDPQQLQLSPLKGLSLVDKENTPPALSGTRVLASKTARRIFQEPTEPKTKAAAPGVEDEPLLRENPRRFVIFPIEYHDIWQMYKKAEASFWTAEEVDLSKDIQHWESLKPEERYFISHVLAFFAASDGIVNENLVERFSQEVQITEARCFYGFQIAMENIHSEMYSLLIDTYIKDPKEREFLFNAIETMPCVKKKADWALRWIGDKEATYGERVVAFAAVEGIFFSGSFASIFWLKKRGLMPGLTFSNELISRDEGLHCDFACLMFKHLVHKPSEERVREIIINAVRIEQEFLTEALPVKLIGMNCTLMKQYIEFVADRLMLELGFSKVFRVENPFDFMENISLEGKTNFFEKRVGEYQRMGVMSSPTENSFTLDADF
# Procedure, shortened: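 Calf thymus R1 (1 μg) with cloned mouse R2 (2 μg) expressed in E. coli from pET-M2. CDP reduction was run at 35 °C with DTT as reductant. [³H]dCDP was separated on aminophenylboronate and counted by scintillation.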
Compound,RI [1] [%],IC50 [2] [µM]
CC(=O)N[C@@H](Cc1ccccc1)C(=O)N[C@H](C(=O)N[C@@H](CC(C)C)C(=O)N[C@@H](C)C(=O)N[C@@H](C)C(=O)N[C@@H](CC(=O)O)C(=O)N[C@@H](Cc1ccccc1)C(=O)O)[C@H](C)O,2.9,–
Ac-FTLDADL-OH,–,> 400
CC(=O)N[C@@H](Cc1ccccc1)C(=O)N[C@H](C(=O)N[C@@H](CC(C)C)C(=O)N[C@@H](CC(=O)O)C(=O)N[C@@H](C)C(=O)N[C@@H](CC(N)=O)C(=O)N[C@@H](Cc1ccccc1)C(=O)O)[C@H](C)O,23,–
CC(=O)N[C@@H](Cc1ccccc1)C(=O)N[C@H](C(=O)N[C@@H](CC(C)C)C(=O)N[C@@H](CC(=O)O)C(=O)N[C@@H](Cc1ccccc1)C(=O)O)[C@H](C)O,2.5,–
CC(=O)N[C@@H](Cc1ccccc1)C(=O)N[C@H](C(=O)N[C@@H](CC(C)C)C(=O)N[C@@H](CC(=O)O)C(=O)N[C@@H](C)C(=O)N[C@@H](CCC(=O)O)C(=O)N[C@@H](Cc1ccccc1)C(=O)O)[C@H](C)O,1.7,–
Ac-FLDADF-OH,2.5,–
CC(=O)N[C@@H](Cc1ccc(N=[N+]=[N-])cc1)C(=O)N[C@H](C(=O)N[C@@H](CC(C)C)C(=O)N[C@@H](CC(=O)O)C(=O)N[C@@H](C)C(=O)N[C@@H](CC(=O)O)C(=O)N[C@@H](Cc1ccccc1)C(=O)O)[C@H](C)O,10,–
CC(=O)N[C@H](C(=O)N[C@@H](CC(C)C)C(=O)N[C@@H](CC(=O)O)C(=O)N[C@@H](C)C(=O)N[C@@H](CC(=O)O)C(=O)N[C@@H](Cc1ccccc1)C(=O)O)[C@@H](C)O,–,> 400
Ac-LDADF-OH,< 3,> 400
H-FTLDADF-OH,–,> 400
Ac-LTLDADF-OH,–,> 400
CC(=O)N[C@@H](Cc1ccccc1)C(=O)N[C@H](C(=O)N[C@@H](CC(C)C)C(=O)N[C@@H](CC(=O)O)C(=O)N[C@@H](C)C(=O)N[C@@H](CC(=O)O)C(=O)N[C@@H](Cc1ccccc1)C(=O)O)[C@H](C)O (Ac-F[aThr]LDADF-OH),100,–
CC(=O)N[C@@H](Cc1ccccc1)C(=O)N[C@H](C(=O)N[C@@H](CC(C)C)C(=O)N[C@@H](CC(=O)O)C(=O)N[C@@H](CC(=O)O)C(=O)N[C@@H](Cc1ccccc1)C(=O)O)[C@H](C)O,3,–
CC(=O)N[C@@H](Cc1ccccc1)C(=O)N[C@H](C(=O)N[C@H](C(=O)N[C@@H](CC(=O)O)C(=O)N[C@@H](C)C(=O)N[C@@H](CC(=O)O)C(=O)N[C@@H](Cc1ccccc1)C(=O)O)C(C)C)[C@H](C)O,35,–
CC(=O)N[C@H](C(=O)N[C@@H](CC(C)C)C(=O)N[C@@H](CC(=O)O)C(=O)N[C@@H](C)C(=O)N[C@@H](CC(=O)O)C(=O)N[C@@H](Cc1ccccc1)C(=O)O)[C@H](C)O,< 3,–
CC(=O)N[C@@H](Cc1ccccc1)C(=O)N[C@H](C(=O)N[C@@H](CC(C)C)C(=O)N[C@@H](CC(=O)O)C(=O)N[C@@H](C)C(=O)N[C@@H](CC(=O)O)C(=O)N[C@@H](CC(C)C)C(=O)O)[C@H](C)O (Ac-F[aThr]LDADL-OH),< 3,–
CC(=O)N[C@@H](Cc1ccccc1)C(=O)N[C@H](C(=O)N[C@@H](CC(C)C)C(=O)N[C@@H](CC(=O)O)C(=O)N[C@@H](C)C(=O)N[C@@H](C)C(=O)N[C@@H](Cc1ccccc1)C(=O)O)[C@H](C)O,28,–
CC(C)C[C@H](NC(=O)[C@@H](NC(=O)[C@H](Cc1ccccc1)NC(=O)[C@@H](N)CO)[C@H](C)O)C(=O)N[C@@H](CC(=O)O)C(=O)N[C@@H](C)C(=O)N[C@@H](CC(=O)O)C(=O)N[C@@H](Cc1ccccc1)C(=O)O,25,–
CC(C)C[C@H](NC(=O)[C@@H](NC(=O)[C@@H](N)Cc1ccccc1)[C@H](C)O)C(=O)N[C@@H](CC(=O)O)C(=O)N[C@@H](C)C(=O)N[C@@H](CC(=O)O)C(=O)N[C@@H](Cc1ccccc1)C(=O)O (H-F[aThr]LDADF-OH),< 3,–
CC(=O)N[C@@H](Cc1ccccc1)C(=O)N[C@H](C(=O)N[C@@H](CC(C)C)C(=O)N[C@@H](CC(=O)O)C(=O)N[C@@H](C)C(=O)N[C@@H](CC(C)C)C(=O)N[C@@H](Cc1ccccc1)C(=O)O)[C@H](C)O,34,–
CC(=O)N[C@@H](Cc1ccccc1)C(=O)N[C@H](C(=O)N[C@@H](CC(C)C)C(=O)N[C@@H](CC(N)=O)C(=O)N[C@@H](C)C(=O)N[C@@H](CC(=O)O)C(=O)N[C@@H](Cc1ccccc1)C(=O)O)[C@H](C)O,40,–
CC(=O)N[C@@H](CC(C)C)C(=O)N[C@H](C(=O)N[C@@H](CC(C)C)C(=O)N[C@@H](CC(=O)O)C(=O)N[C@@H](C)C(=O)N[C@@H](CC(=O)O)C(=O)N[C@@H](Cc1ccccc1)C(=O)O)[C@H](C)O (Ac-L[aThr]LDADF-OH),< 3,–
CC(=O)N[C@@H](Cc1ccccc1)C(=O)N[C@H](C(=O)N[C@@H](CC(C)C)C(=O)N[C@@H](CC(=O)O)C(=O)NCC(=O)N[C@@H](CC(=O)O)C(=O)N[C@@H](Cc1ccccc1)C(=O)O)[C@H](C)O,9,–
CC(=O)N[C@@H](CC(N)=O)C(=O)N[C@@H](CO)C(=O)N[C@@H](Cc1ccccc1)C(=O)N[C@H](C(=O)N[C@@H](CC(C)C)C(=O)N[C@@H](CC(=O)O)C(=O)N[C@@H](C)C(=O)N[C@@H](CC(=O)O)C(=O)N[C@@H](Cc1ccccc1)C(=O)O)[C@H](C)O,100,–
CC(=O)N[C@@H](Cc1ccc(N)cc1)C(=O)N[C@H](C(=O)N[C@@H](CC(C)C)C(=O)N[C@@H](CC(=O)O)C(=O)N[C@@H](C)C(=O)N[C@@H](CC(=O)O)C(=O)N[C@@H](Cc1ccccc1)C(=O)O)[C@H](C)O,10,–
CC(=O)N[C@@H](Cc1ccccc1)C(=O)N[C@H](C(=O)N[C@@H](C)C(=O)N[C@@H](CC(=O)O)C(=O)N[C@@H](C)C(=O)N[C@@H](CC(=O)O)C(=O)N[C@@H](Cc1ccccc1)C(=O)O)[C@H](C)O,4.9,–
CC(=O)N[C@@H](Cc1ccccc1)C(=O)N[C@H](C(=O)N[C@@H](CC(C)C)C(=O)N[C@@H](CC(=O)O)C(=O)N[C@@H](CC(C)C)C(=O)N[C@@H](CC(=O)O)C(=O)N[C@@H](Cc1ccccc1)C(=O)O)[C@H](C)O,35,–
CC(=O)N[C@@H](Cc1ccccc1)C(=O)N[C@H](C(=O)N[C@@H](CC(C)C)C(=O)N[C@@H](CC(=O)O)C(=O)N[C@@H](C)C(=O)N[C@@H](CC(=O)O)C(=O)N[C@@H](Cc1ccccc1)C(=O)N[C@@H](C)C(=O)N[C@@H](C)C(=O)O)[C@H](C)O (Ac-F[aThr]LDADFAA-OH),2.1,–
CC(=O)N[C@@H](Cc1ccccc1)C(=O)N[C@H](C(=O)N[C@@H](Cc1ccccc1)C(=O)N[C@@H](CC(=O)O)C(=O)N[C@@H](C)C(=O)N[C@@H](CC(=O)O)C(=O)N[C@@H](Cc1ccccc1)C(=O)O)[C@H](C)O,18,–
CC(=O)N[C@@H](CO)C(=O)N[C@@H](Cc1ccccc1)C(=O)N[C@H](C(=O)N[C@@H](CC(C)C)C(=O)N[C@@H](CC(=O)O)C(=O)N[C@@H](C)C(=O)N[C@@H](CC(=O)O)C(=O)N[C@@H](Cc1ccccc1)C(=O)O)[C@H](C)O,100,–
